Test results from ChEMBL document CHEMBL2321753, “Synthesis and biological evaluation of radioiodinated quinacrine-based derivatives for SPECT imaging of Aβ plaques” (Eur J Med Chem, 2013).
Values belong to the molecule of their own block, whether it stands above or below them.

Columns and labels:
Liver [1] = test: Biodistribution in ddY mouse liver at 0.1 to 0.4 uCi, iv after 2 mins by gamma counting; type: ADME, organism-based; conditions: in vivo
Method in brief: (§1)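 [125I]ligand (0.1–0.4 µCi) in 100 µL PBS (pH 7.4) containing 30 µL DMSO, injected into the tail vein of ddY mice (5 weeks, 22–25 g). Mice sacrificed at 2, 10, 30 and 60 min. Organs removed, weighed and gamma-counted. Values are % injected dose per gram, except stomach as % dose per organ. Mean (SD) of 3–6 mice per time point.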

Intestine [2] = test: Biodistribution in ddY mouse intestine at 0.1 to 0.4 uCi, iv after 10 mins by gamma counting; type: ADME, organism-based; conditions: in vivo; method in brief: as §1
Pancreas [3] = test: Biodistribution in ddY mouse pancreas at 0.1 to 0.4 uCi, iv after 30 mins by gamma counting; type: ADME, organism-based; conditions: in vivo, 0.5 h; method in brief: as §1
Pancreas [4] = test: Biodistribution in ddY mouse pancreas at 0.1 to 0.4 uCi, iv after 2 mins by gamma counting; type: ADME, organism-based; conditions: in vivo; method in brief: as §1
Brain [5] = test: Biodistribution in ddY mouse brain at 0.1 to 0.4 uCi, iv after 60 mins by gamma counting; type: ADME, organism-based; conditions: in vivo, 1 h; method in brief: as §1
Brain [6] = test: Biodistribution in ddY mouse brain at 0.1 to 0.4 uCi, iv after 10 mins by gamma counting; type: ADME, organism-based; conditions: in vivo; method in brief: as §1
Liver [7] = test: Biodistribution in ddY mouse liver at 0.1 to 0.4 uCi, iv after 30 mins by gamma counting; type: ADME, organism-based; conditions: in vivo, 0.5 h; method in brief: as §1
Stomach [8] = test: Biodistribution in ddY mouse stomach assessed per organ at 0.1 to 0.4 uCi, iv after 30 mins by gamma counting; type: ADME, organism-based; conditions: in vivo, 0.5 h; method in brief: as §1
Stomach [9] = test: Biodistribution in ddY mouse stomach assessed per organ at 0.1 to 0.4 uCi, iv after 60 mins by gamma counting; type: ADME, organism-based; conditions: in vivo, 1 h; method in brief: as §1
Heart [10] = test: Biodistribution in ddY mouse heart at 0.1 to 0.4 uCi, iv after 10 mins by gamma counting; type: ADME, organism-based; conditions: in vivo; method in brief: as §1
Heart [11] = test: Biodistribution in ddY mouse heart at 0.1 to 0.4 uCi, iv after 2 mins by gamma counting; type: ADME, organism-based; conditions: in vivo; method in brief: as §1
Lung [12] = test: Biodistribution in ddY mouse lung at 0.1 to 0.4 uCi, iv after 10 mins by gamma counting; type: ADME, organism-based; conditions: in vivo; method in brief: as §1
Liver [13] = test: Biodistribution in ddY mouse liver at 0.1 to 0.4 uCi, iv after 10 mins by gamma counting; type: ADME, organism-based; conditions: in vivo; method in brief: as §1
Spleen [14] = test: Biodistribution in ddY mouse spleen at 0.1 to 0.4 uCi, iv after 30 mins by gamma counting; type: ADME, organism-based; conditions: in vivo, 0.5 h; method in brief: as §1
Spleen [15] = test: Biodistribution in ddY mouse spleen at 0.1 to 0.4 uCi, iv after 10 mins by gamma counting; type: ADME, organism-based; conditions: in vivo; method in brief: as §1
Heart [16] = test: Biodistribution in ddY mouse heart at 0.1 to 0.4 uCi, iv after 30 mins by gamma counting; type: ADME, organism-based; conditions: in vivo, 0.5 h; method in brief: as §1
Kidney [17] = test: Biodistribution in ddY mouse kidney at 0.1 to 0.4 uCi, iv after 10 mins by gamma counting; type: ADME, organism-based; conditions: in vivo; method in brief: as §1
Blood [18] = test: Biodistribution in ddY mouse blood at 0.1 to 0.4 uCi, iv after 60 mins by gamma counting; type: ADME, organism-based; conditions: in vivo, 1 h; method in brief: as §1
Liver [19] = test: Biodistribution in ddY mouse liver at 0.1 to 0.4 uCi, iv after 60 mins by gamma counting; type: ADME, organism-based; conditions: in vivo, 1 h; method in brief: as §1
Kidney [20] = test: Biodistribution in ddY mouse kidney at 0.1 to 0.4 uCi, iv after 30 mins by gamma counting; type: ADME, organism-based; conditions: in vivo, 0.5 h; method in brief: as §1
Stomach [21] = test: Biodistribution in ddY mouse stomach assessed per organ at 0.1 to 0.4 uCi, iv after 2 mins by gamma counting; type: ADME, organism-based; conditions: in vivo; method in brief: as §1
Spleen [22] = test: Biodistribution in ddY mouse spleen at 0.1 to 0.4 uCi, iv after 2 mins by gamma counting; type: ADME, organism-based; conditions: in vivo; method in brief: as §1
Stomach [23] = test: Biodistribution in ddY mouse stomach assessed per organ at 0.1 to 0.4 uCi, iv after 10 mins by gamma counting; type: ADME, organism-based; conditions: in vivo; method in brief: as §1
Blood [24] = test: Biodistribution in ddY mouse blood at 0.1 to 0.4 uCi, iv after 10 mins by gamma counting; type: ADME, organism-based; conditions: in vivo; method in brief: as §1
Brain [25] = test: Ratio of drug level in brain after 2 mins to brain after 60 mins in ddY mouse brain at 0.1 to 0.4 uCi, iv; type: ADME, organism-based; conditions: in vivo
Method in brief: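 ddY mice (5 weeks, 22–25 g) given [125I]ligand (0.1–0.4 µCi) iv in PBS/DMSO. Brain radioactivity (% dose/g) measured by gamma counting at 2 and 60 min, and the 2 min/60 min ratio taken as a washout index.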

Brain [26] = test: Biodistribution in ddY mouse brain at 0.1 to 0.4 uCi, iv after 30 mins by gamma counting; type: ADME, organism-based; conditions: in vivo, 0.5 h; method in brief: as §1
Pancreas [27] = test: Biodistribution in ddY mouse pancreas at 0.1 to 0.4 uCi, iv after 60 mins by gamma counting; type: ADME, organism-based; conditions: in vivo, 1 h; method in brief: as §1
Lung [28] = test: Biodistribution in ddY mouse lung at 0.1 to 0.4 uCi, iv after 2 mins by gamma counting; type: ADME, organism-based; conditions: in vivo; method in brief: as §1
Lung [29] = test: Biodistribution in ddY mouse lung at 0.1 to 0.4 uCi, iv after 30 mins by gamma counting; type: ADME, organism-based; conditions: in vivo, 0.5 h; method in brief: as §1
Blood [30] = test: Biodistribution in ddY mouse blood at 0.1 to 0.4 uCi, iv after 2 mins by gamma counting; type: ADME, organism-based; conditions: in vivo; method in brief: as §1
Pancreas [31] = test: Biodistribution in ddY mouse pancreas at 0.1 to 0.4 uCi, iv after 10 mins by gamma counting; type: ADME, organism-based; conditions: in vivo; method in brief: as §1
Brain [32] = test: Biodistribution in ddY mouse brain at 0.1 to 0.4 uCi, iv after 2 mins by gamma counting; type: ADME, organism-based; conditions: in vivo; method in brief: as §1
Heart [33] = test: Biodistribution in ddY mouse heart at 0.1 to 0.4 uCi, iv after 60 mins by gamma counting; type: ADME, organism-based; conditions: in vivo, 1 h; method in brief: as §1
Kidney [34] = test: Biodistribution in ddY mouse kidney at 0.1 to 0.4 uCi, iv after 2 mins by gamma counting; type: ADME, organism-based; conditions: in vivo; method in brief: as §1
Kidney [35] = test: Biodistribution in ddY mouse kidney at 0.1 to 0.4 uCi, iv after 60 mins by gamma counting; type: ADME, organism-based; conditions: in vivo, 1 h; method in brief: as §1
Blood [36] = test: Biodistribution in ddY mouse blood at 0.1 to 0.4 uCi, iv after 30 mins by gamma counting; type: ADME, organism-based; conditions: in vivo, 0.5 h; method in brief: as §1
Intestine [37] = test: Biodistribution in ddY mouse intestine at 0.1 to 0.4 uCi, iv after 2 mins by gamma counting; type: ADME, organism-based; conditions: in vivo; method in brief: as §1
Intestine [38] = test: Biodistribution in ddY mouse intestine at 0.1 to 0.4 uCi, iv after 60 mins by gamma counting; type: ADME, organism-based; conditions: in vivo, 1 h; method in brief: as §1
Spleen [39] = test: Biodistribution in ddY mouse spleen at 0.1 to 0.4 uCi, iv after 60 mins by gamma counting; type: ADME, organism-based; conditions: in vivo, 1 h; method in brief: as §1
Lung [40] = test: Biodistribution in ddY mouse lung at 0.1 to 0.4 uCi, iv after 60 mins by gamma counting; type: ADME, organism-based; conditions: in vivo, 1 h; method in brief: as §1
Intestine [41] = test: Biodistribution in ddY mouse intestine at 0.1 to 0.4 uCi, iv after 30 mins by gamma counting; type: ADME, organism-based; conditions: in vivo, 0.5 h; method in brief: as §1
[42] = n-octanol-sodium phosphate buffer partition co-efficient, log D of the compound at pH 7.4 by shake flask method; type: physicochemical
Method in brief: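 Shake-flask partition between n-octanol and sodium phosphate buffer, pH 7.4, shaken 10 min at room temperature, then centrifuged. Weighed 0.5 mL samples of each layer counted. log D from the ratio of cpm per gram of octanol to cpm per gram of buffer; n = 3.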

Drug uptake (Liver [1]): 18.77 % ID/g | Drug uptake (Intestine [2]): 6.41 % ID/g | Drug uptake (Pancreas [3]): 1.33 % ID/g | Drug uptake (Pancreas [4]): 5.41 % ID/g | Drug uptake (Brain [5]): 0.37 % ID/g | Drug uptake (Brain [6]): 2.14 % ID/g | Drug uptake (Liver [7]): 13.65 % ID/g | Drug uptake (Stomach [8]): 5.97 %ID | Drug uptake (Stomach [9]): 4.36 %ID | Drug uptake (Heart [10]): 1.82 % ID/g | Drug uptake (Heart [11]): 5.83 % ID/g | Drug uptake (Lung [12]): 3.37 % ID/g | Drug uptake (Liver [13]): 20.85 % ID/g | Drug uptake (Spleen [14]): 1.87 % ID/g | Drug uptake (Spleen [15]): 2.12 % ID/g | Drug uptake (Heart [16]): 1.59 % ID/g | Drug uptake (Kidney [17]): 4.69 % ID/g | Drug uptake (Blood [18]): 1.77 % ID/g | Drug uptake (Liver [19]): 5.8 % ID/g | Drug uptake (Kidney [20]): 4.41 % ID/g | Drug uptake (Stomach [21]): 1.86 %ID | Drug uptake (Spleen [22]): 3.75 % ID/g | Drug uptake (Stomach [23]): 3.51 %ID | Drug uptake (Blood [24]): 2.19 % ID/g | Ratio (Brain [25]): 11.9 | Drug uptake (Brain [26]): 0.82 % ID/g | Drug uptake (Pancreas [27]): 1.1 % ID/g | Drug uptake (Lung [28]): 5.95 % ID/g | Drug uptake (Lung [29]): 3.28 % ID/g | Drug uptake (Blood [30]): 2.14 % ID/g | Drug uptake (Pancreas [31]): 2.03 % ID/g | Drug uptake (Brain [32]): 4.41 % ID/g | Drug uptake (Heart [33]): 1.1 % ID/g | Drug uptake (Kidney [34]): 8.07 % ID/g | Drug uptake (Kidney [35]): 2.77 % ID/g | Drug uptake (Blood [36]): 2.59 % ID/g | Drug uptake (Intestine [37]): 2.59 % ID/g | Drug uptake (Intestine [38]): 20.17 % ID/g | Drug uptake (Spleen [39]): 1.24 % ID/g | Drug uptake (Lung [40]): 2.04 % ID/g | Drug uptake (Intestine [41]): 16.78 % ID/g
Structure (SMILES): COc1ccc2nc3cc([125I])ccc3c(OC)c2c1

Drug uptake (Liver [1]): 17.25 % ID/g | Drug uptake (Intestine [2]): 9.11 % ID/g | Drug uptake (Pancreas [3]): 3.55 % ID/g | Drug uptake (Pancreas [4]): 6.91 % ID/g | Drug uptake (Brain [5]): 0.33 % ID/g | Drug uptake (Brain [6]): 2.34 % ID/g | Drug uptake (Liver [7]): 8.26 % ID/g | Drug uptake (Stomach [8]): 4.63 %ID | Drug uptake (Stomach [9]): 5.58 %ID | Drug uptake (Heart [10]): 2.8 % ID/g | Drug uptake (Heart [11]): 7.79 % ID/g | Drug uptake (Lung [12]): 5.62 % ID/g | Drug uptake (Liver [13]): 16.41 % ID/g | Drug uptake (Spleen [14]): 6.02 % ID/g | Drug uptake (Spleen [15]): 9.14 % ID/g | Drug uptake (Heart [16]): 1.46 % ID/g | Drug uptake (Kidney [17]): 11.89 % ID/g | Drug uptake (Blood [18]): 0.56 % ID/g | Drug uptake (Liver [19]): 7.52 % ID/g | Drug uptake (Kidney [20]): 10.25 % ID/g | Drug uptake (Stomach [21]): 1.71 %ID | Drug uptake (Spleen [22]): 7.6 % ID/g | Drug uptake (Stomach [23]): 3.71 %ID | Drug uptake (Blood [24]): 1.18 % ID/g | Ratio (Brain [25]): 9 | Drug uptake (Brain [26]): 0.95 % ID/g | Drug uptake (Pancreas [27]): 1.63 % ID/g | Drug uptake (Lung [28]): 15.8 % ID/g | Drug uptake (Lung [29]): 4.38 % ID/g | Drug uptake (Blood [30]): 1.75 % ID/g | Drug uptake (Pancreas [31]): 6.92 % ID/g | Drug uptake (Brain [32]): 2.97 % ID/g | Drug uptake (Heart [33]): 0.84 % ID/g | Drug uptake (Kidney [34]): 12.98 % ID/g | Drug uptake (Kidney [35]): 6 % ID/g | Drug uptake (Blood [36]): 0.85 % ID/g | logD [42]: 2.14 | Drug uptake (Intestine [37]): 3.82 % ID/g | Drug uptake (Intestine [38]): 23.83 % ID/g | Drug uptake (Spleen [39]): 4.45 % ID/g | Drug uptake (Lung [40]): 2.3 % ID/g | Drug uptake (Intestine [41]): 19.47 % ID/g
Structure (SMILES): CNc1c2ccc([125I])cc2nc2ccc(OC)cc12
